These results are taken from ChEMBL document CHEMBL3576816, “5'-Silylated 3'-1,2,3-triazolyl Thymidine Analogues as Inhibitors of West Nile Virus and Dengue Virus” (J Med Chem, 2015).

The nature of data set [1]: Cytotoxicity against BHK cells infected with West Nile virus replicon assessed as cell viability after 3 days by CellTiter 96 aqueous one solution cell proliferation assay. The format is cell-based, Mesocricetus auratus. Conditions: hamster, 72 h. In a few lines:
(§1)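 WNV replicon BHK cells, about 3 × 10^3/well, plated without antibiotic selection; next day compound in DMSO (10 μM final for screening, or eight serial dilutions), 3 days at 37°C, 5% CO2. Tetrazolium reagent, absorbance 450 nm, triplicate means versus DMSO wells; CC50 = 50% reduction in proliferation; CC50s mean ± SD of two experiments, top dose 200 μM.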

In data set [2] the test system is Dengue virus. The data set can be described thus: Antiviral activity against Dengue virus infected in BHK pD2-hRucPac-2ATG cells assessed as inhibition of viral replication after 3 days by luciferase reporter gene assay. Conditions: 72 h. The format is functional, organism-based. The essentials:
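BHK DENV subgenomic replicon line carrying Renilla luciferase, kept on 3 μg/mL puromycin; 1.5 × 10^3 cells/well plated without selection, compounds in DMSO added next day to triplicate wells, at 10 μM final for screening or eight serial dilutions. Live-cell Renilla substrate after 3 days, luminescence versus DMSO wells; EC50 = 50% luciferase reduction; MPA 1 μM control.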
In general terms: In a reporter assay the amount or activity of a reporter protein is the signal.

The nature of data set [3]: Cytotoxicity against BHK cells infected with Dengue virus replicon assessed as cell viability after 3 days by CellTiter 96 aqueous one solution cell proliferation assay. The conditions noted are these: hamster, 72 h. It is filed as cell-based, Mesocricetus auratus. In a few lines: (§2)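 DENV replicon BHK cells, 1.5 × 10^3/well, plated without antibiotic selection; next day compound in DMSO (10 μM final for screening, or eight serial dilutions), 3 days at 37°C, 5% CO2. Tetrazolium (MTS-type) reagent, absorbance 450 nm, triplicate means versus DMSO wells; CC50 = 50% reduction in proliferation; CC50s mean ± SD of two experiments, top dose 200 μM.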
On the technique in general: In antiviral work, replicon cells carry a viral genome segment that copies itself.

The subject of data set [4] is dengue virus type 2. The experiment in a line: Antiviral activity against Dengue virus type 2 New Guinea C infected in African green monkey Vero cells assessed as reduction in viral titer at 10 uM after 2 days by Giemsa staining assay relative to control. It is filed as functional. Also on record: scale not given: the % may be the effect or the level left. The essentials:
(§3)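 Vero cells, 4 × 10^5/well, infected with DENV-2 New Guinea C at MOI 0.2 for 2 h at 37°C, washed, then compound added (10 μM; MPA 1.0 μM). Supernatant taken after 2 days, clarified, 10-fold dilutions plaqued on Vero under methylcellulose for 5 days, fixed, Giemsa-stained; titer as PFU/mL, percent reduction; 10 μM from two experiments, 1.0 μM from one.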

The subject of data set [5] is dengue virus type 3. The experiment in a line: Displacement of [3H]-SAM from biotinylated Dengue virus 3 methyltransferase expressed in Escherichia coli at 20 uM preincubated for 20 mins followed by [3H]-SAM addition measured after 15 mins by scintillation counting analysis. The essentials: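 Biotinylated refolded E. coli-expressed DENV3 MTase (580 nM) with SPA beads (1.5 mg/mL) and 20 μM competitor (compound, SAM or sinefungin) in Tris pH 7.5 buffer with NaCl, KCl, MgCl2, MnCl2, CHAPS, 20 min at 23°C; 3H-SAM (425 nM) added, 15 min at 23°C, centrifuged, scintillation proximity counting.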
In general terms: Displacement assays read how much labelled ligand stays bound in the presence of the test substance.

Data set [6] concerns West Nile virus. The data set can be described thus: Antiviral activity against West Nile virus infected in BHK-WII RepRen1B cells assessed as inhibition of viral replication after 3 days by luciferase reporter gene assay. It is filed as functional, organism-based. The conditions noted are these: 72 h.
In data set [7] the test system is dengue virus type 2. The experiment in a line: Antiviral activity against Dengue virus type 2 New Guinea C infected in African green monkey Vero cells assessed as reduction in viral titer at 1 uM after 2 days by Giemsa staining assay relative to control. It is filed as functional. Details: scale not given: the % may be the effect or the level left. The essentials: as §3

Data set [8] concerns Human immunodeficiency virus 1. The data set can be described thus: Antiviral activity against HIV1. The format is functional, organism-based.
Data set [9] concerns the target Human immunodeficiency virus type 1 reverse transcriptase (Human immunodeficiency virus 1) (UniProt Q72547). The data set can be described thus: Inhibition of HIV1 reverse transcriptase.
For data set [10], the system named is unidentified influenza virus. The data set can be described thus: Antiviral activity against Influenzae virus. It is filed as functional, organism-based.
Data set [11] concerns Human betaherpesvirus 5. The data set can be described thus: Antiviral activity against Human cytomegalovirus. It is filed as functional, organism-based.
The test system of data set [12] is Hepatitis C virus. The data set can be described thus: Antiviral activity against HCV. It is filed as functional, organism-based. Conditions: Hepacivirus hominis.
Data set [13] has as its system West Nile virus. The experiment in a line: Antiviral activity against West Nile virus infected in BHK-WII RepRen1B cells assessed as inhibition of viral replication at 10 uM after 3 days by luciferase reporter gene assay relative to control. The format is functional. The conditions noted are these: 72 h. In a few lines:
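Compound (DMSO, 10 μM final) added next day in triplicate; lycorine 1 μM served as control inhibitor. Three days on, live-cell Renilla substrate (1:1000 in phenol-red-free DME, 10% FBS) replaced medium. Luminescence measured; triplicate means compared with DMSO-alone wells.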

Data set [14] is described as follows: Cytotoxicity against BHK cells infected with West Nile virus replicon assessed as cell viability at 10 uM after 3 days by CellTiter 96 aqueous one solution cell proliferation assay relative to control. It is filed as cell-based, Mesocricetus auratus. Conditions: hamster, bhk, 72 h, 10 µM. In a few lines:
as §1

Data set [15] relates to Dengue virus. The data set can be described thus: Antiviral activity against Dengue virus infected in BHK pD2-hRucPac-2ATG cells assessed as inhibition of viral replication at 10 uM after 3 days by luciferase reporter gene assay relative to control. The format is functional. Conditions: 72 h. In a few lines:
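Renilla luciferase-bearing DENV subgenomic replicon BHK cells, kept on 3 μg/mL puromycin, seeded at 1.5 × 10^3/well without selection. Next day, 10 μM final compound in DMSO added to triplicate wells; MPA 1 μM as control inhibitor. After 3 days, medium swapped for live-cell Renilla substrate (1:1000, phenol-red-free DME, 10% FBS). Luminescence read; triplicate mean compared with DMSO-only wells.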

A short description of data set [16]: Cytotoxicity against BHK cells infected with Dengue virus replicon assessed as cell viability at 10 uM after 3 days by CellTiter 96 aqueous one solution cell proliferation assay relative to control. The format is cell-based, Mesocricetus auratus. Conditions: hamster, bhk, 72 h, 10 µM. The essentials:
as §2

Activity calls are given as the source filed them. No cut-off for these calls is given here. Where only a bound is given, the exact number is not on record here.

As to `Cc1cn([C@H]2C[C@H](NC(=O)CCCCc3ccc(F)cc3)[C@@H](CO[Si](C)(C)C(C)(C)C)O2)c(=O)[nH]c1=O`, the CC50 in data set [1] came out at 23 µM; in [3] it was 22 µM. In addition, the EC50 in data set [2] came to 9.6 µM; in data set [6], 15 µM. Also, the Activity in [4] is on record as 67%. Besides, the inhibition entry in [5] is “Active”.
As for `COc1c(C)c2c(c(O)c1C/C=C(\C)CCC(=O)O)C(=O)OC2` [MYCOPHENOLIC ACID], the Activity in [7] is listed as 68%.
As for `COc1ccc2cc(-c3cn([C@H]4C[C@H](n5cc(C)c(=O)[nH]c5=O)O[C@@H]4CO[Si](C)(C)C(C)(C)C)nn3)ccc2c1`, the figures for the CC50 in data set [1] and in data set [3] were over 200 µM and 21 µM, respectively. Also, the EC50 in data set [2] came to 8.4 µM; in data set [6], 7.4 µM. Besides, the Activity in data set [4] is reported as 98%; in data set [14], 100%; in data set [16], 96%. The outcome in [8], in data set [10], in data set [11] and in data set [12] was inactive. The inhibition result in data set [5] was “Active”. Moreover, the inhibition result in data set [9] is “inactive”. The results for the inhibition at 10 µM in data set [13] and in data set [15] were 92% and 57%, respectively.

Usually CC50 stands for the concentration at which the toxic effect on the cells reaches its halfway point. The term EC50 denotes the midpoint of the concentration-response curve. Broadly, the inhibition is the percentage by which the read-out fell short of the control.
